pIC50: −log10 of the molar value.
Columns and labels:
[1] = biological target: T1, Neuraminidase (Influenza A virus, UniProt B4URF0); test: Inhibition of Influenza A virus A/California/07/2009 (H1N1) neuraminidase using MUNANA as substrate preincubated for 30 mins measured after 2 hrs
[2] = biological target: T1, Neuraminidase; test: Inhibition of Influenza A virus A/Hong Kong/8/1968 (H3N2) neuraminidase using MUNANA as substrate preincubated for 30 mins measured after 2 hrs
[3] = system: Influenza A virus; test: Antiviral activity against Influenza A virus A/California/07/2009 (H1N1) infected in MDCK cells assessed as reduction in virus plaque formation after 5 days; format: functional, organism-based; conditions: 120 h
In short: (§1)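 MDCK cells were seeded at 1×10^6 per well and inoculated with virus at confluence. Serial ten-fold dilutions of inhibitor were added in an overlay of serum-free DMEM with 0.6% agarose and 1 µg/mL TPCK-treated trypsin. The overlay was removed after 5 days, and cells were fixed with 70% ethanol and stained with 0.2% crystal violet.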

[4] = system: Influenza A virus; test: Antiviral activity against Influenza A virus A/Hong Kong/8/1968 (H3N2) infected in MDCK cells assessed as reduction in virus plaque formation after 5 days; format: functional, organism-based; conditions: 120 h; in short: as §1
[5] = biological target: T1, Neuraminidase; test: Inhibition of Influenza A virus H3N2 neuraminidase using MUNANA as substrate preincubated for 30 mins measured after 2 hrs
[6] = biological target: T1, Neuraminidase; test: Inhibition of Influenza A virus H5N1 neuraminidase using MUNANA as substrate preincubated for 30 mins measured after 2 hrs

T1 sequence (B4URF0 whole entry): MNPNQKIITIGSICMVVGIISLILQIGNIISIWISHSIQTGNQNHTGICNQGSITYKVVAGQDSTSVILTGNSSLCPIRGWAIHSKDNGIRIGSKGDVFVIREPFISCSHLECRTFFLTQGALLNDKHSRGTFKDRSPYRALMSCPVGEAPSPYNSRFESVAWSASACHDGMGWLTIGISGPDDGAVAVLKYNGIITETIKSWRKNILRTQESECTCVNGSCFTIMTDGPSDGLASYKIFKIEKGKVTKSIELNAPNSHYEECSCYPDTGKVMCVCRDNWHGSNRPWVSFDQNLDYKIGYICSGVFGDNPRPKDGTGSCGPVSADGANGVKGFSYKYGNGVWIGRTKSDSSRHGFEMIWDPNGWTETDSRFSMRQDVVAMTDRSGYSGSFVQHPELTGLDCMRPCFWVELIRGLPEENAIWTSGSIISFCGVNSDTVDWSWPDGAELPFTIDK

| Compound | pIC50 [1] | pIC50 [2] | pIC50 [3] | pIC50 [4] | pIC50 [5] | pIC50 [6] |
| --- | --- | --- | --- | --- | --- | --- |
| CC(=O)N[C@H]1[C@H]([C@H](O)[C@H](O)CO)OC(SCCCCCCSC2(C(=O)O)C[C@H](NC(=N)N)[C@@H](NC(C)=O)[C@H]([C@H](O)[C@H](O)CO)O2)(C(=O)O)C[C@@H]1NC(=N)N (stereo not given in full) | 6.59 | 6.60 | 6.00 | 8.00 | 5.38 | 6.70 |
| CC(=O)N[C@H]1[C@H]([C@H](O)[C@H](O)CO)OC(SCCOCCOCCOCCOCCSC2(C(=O)O)C[C@H](N)[C@@H](NC(C)=O)[C@H]([C@H](O)[C@H](O)CO)O2)(C(=O)O)C[C@@H]1N (stereo not given in full) | 4.44 | 4.68 | 4.00 | 6.00 | 3.75 | 4.19 |
| CC(=O)N[C@H]1[C@H]([C@H](O)[C@H](O)CO)OC(SCCOCCOCCOCCSC2(C(=O)O)C[C@H](N)[C@@H](NC(C)=O)[C@H]([C@H](O)[C@H](O)CO)O2)(C(=O)O)C[C@@H]1N (stereo not given in full) | 5.01 | 4.96 | 4.00 | 6.00 | 4.41 | 4.55 |
| CC(=O)N[C@H]1[C@H]([C@H](O)[C@H](O)CO)OC(SCCCCCCSC2(C(=O)O)C[C@H](N)[C@@H](NC(C)=O)[C@H]([C@H](O)[C@H](O)CO)O2)(C(=O)O)C[C@@H]1N (stereo not given in full) | 5.00 | 4.94 | 4.00 | 6.00 | 4.49 | 4.70 |
| CC(=O)N[C@H]1[C@H]([C@H](O)[C@H](O)CO)OC(SCCOCCOCCOCCOCCOCCSC2(C(=O)O)C[C@H](N)[C@@H](NC(C)=O)[C@H]([C@H](O)[C@H](O)CO)O2)(C(=O)O)C[C@@H]1N (stereo not given in full) | 4.35 | 4.48 | 4.00 | 6.00 | 3.67 | 4.07 |
| CC(=O)N[C@H]1[C@H]([C@H](O)[C@H](O)CO)OC(SCCOCCOCCOCCSC2(C(=O)O)C[C@H](NC(=N)N)[C@@H](NC(C)=O)[C@H]([C@H](O)[C@H](O)CO)O2)(C(=O)O)C[C@@H]1NC(=N)N (stereo not given in full) | 5.62 | 5.75 | 6.00 | 7.00 | 5.00 | 5.60 |
| CC(=O)N[C@H]1[C@H]([C@H](O)[C@H](O)CO)OC(SCCOCCOCCOCCOCCSC2(C(=O)O)C[C@H](NC(=N)N)[C@@H](NC(C)=O)[C@H]([C@H](O)[C@H](O)CO)O2)(C(=O)O)C[C@@H]1NC(=N)N (stereo not given in full) | 5.92 | 6.00 | 6.00 | 8.00 | 5.00 | 5.96 |
| CC(=O)N[C@H]1[C@H]([C@H](O)[C@H](O)CO)OC(SCCCCCCS)(C(=O)O)C[C@@H]1NC(=N)N (stereo not given in full) | 6.10 | 6.26 | 5.00 | 6.00 | 6.00 | 7.00 |
| CC(=O)N[C@H]1[C@H]([C@H](O)[C@H](O)CO)OC(C(=O)O)=C[C@@H]1NC(=N)N [ZANAMIVIR] | – | – | 8.00 | 9.00 | – | – |
| CC(=O)N[C@H]1[C@H]([C@H](O)[C@H](O)CO)OC(SCCCCCCCCCCCCSC2(C(=O)O)C[C@H](NC(=N)N)[C@@H](NC(C)=O)[C@H]([C@H](O)[C@H](O)CO)O2)(C(=O)O)C[C@@H]1NC(=N)N (stereo not given in full) | 6.10 | 6.30 | 6.00 | 7.00 | 4.92 | 6.14 |
| CCOC(=O)C1=C[C@@H](OC(CC)CC)[C@H](NC(C)=O)[C@@H](N)C1 [OSELTAMIVIR] | – | – | 9.00 | 9.00 | – | – |
| CC(=O)N[C@H]1[C@H]([C@H](O)[C@H](O)CO)OC(SCCCCCCS)(C(=O)O)C[C@@H]1N (stereo not given in full) | 4.25 | 4.19 | < 4.00 | 5.00 | 3.75 | 3.90 |
| CC(=O)N[C@H]1[C@H]([C@H](O)[C@H](O)CO)OC(SCCCCCCCCCCCCSC2(C(=O)O)C[C@H](N)[C@@H](NC(C)=O)[C@H]([C@H](O)[C@H](O)CO)O2)(C(=O)O)C[C@@H]1N (stereo not given in full) | 4.96 | 4.82 | 4.00 | 6.00 | 4.40 | 4.51 |

Reference: ChEMBL document CHEMBL3102796
